# Compound activity (PubChem)
# A selection: hits, their analogues and other compounds. The true share with any hit is near 3%.
# Xi reactivation – X-chromosome reactivation activator; AID 743238; XiGFP mouse fibroblasts, % GFP-positive cells imaging, 3 d; cells co-treated with 5-aza-dC sensitizer; scaled so ellipticine positive control = 100%; activation, % at 7.58 µM; hit rate 0.055% among 360,000;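 active = mean normalized replicate activation at least 10% and every replicate at or above 10%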;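 note: 0% = median of on-plate neutral control wells and 100% = ellipticine 6 µM median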
#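 material = 68-5-11 XiGFP fibroblast line | medium = DMEM plus 5-aza-dC sensitizer | schedule = 3 days compound exposure | benchmarks = positive control ellipticine, 6 µM final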
# esBAF inh – blocks esBAF chromatin remodeling in mouse ES cells | Bmi1-luciferase knock-in reporter, 24 h; 100% = twice the neutral-well signal | reporter increase, % at 12.5 µM | hit rate 2% among 350,000 | AID 602393; in the data active = activation above about 40%;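 note: 0% = median of the plate's neutral control wells and 100% = double that signal; a rise in the Bmi1 reporter signal indicates esBAF inhibition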
# NSD2 HMT inh – NSD2 (human) methyltransferase inhibition; AID 743445; NSD2 peptide methylation, AlphaScreen, 120 min; inhibition, % at 12.5 µM; O96028; hit rate 0.54% among 310,000; in the data active = inhibition above about 50%
# Target sequence (O96028 whole entry, looked up): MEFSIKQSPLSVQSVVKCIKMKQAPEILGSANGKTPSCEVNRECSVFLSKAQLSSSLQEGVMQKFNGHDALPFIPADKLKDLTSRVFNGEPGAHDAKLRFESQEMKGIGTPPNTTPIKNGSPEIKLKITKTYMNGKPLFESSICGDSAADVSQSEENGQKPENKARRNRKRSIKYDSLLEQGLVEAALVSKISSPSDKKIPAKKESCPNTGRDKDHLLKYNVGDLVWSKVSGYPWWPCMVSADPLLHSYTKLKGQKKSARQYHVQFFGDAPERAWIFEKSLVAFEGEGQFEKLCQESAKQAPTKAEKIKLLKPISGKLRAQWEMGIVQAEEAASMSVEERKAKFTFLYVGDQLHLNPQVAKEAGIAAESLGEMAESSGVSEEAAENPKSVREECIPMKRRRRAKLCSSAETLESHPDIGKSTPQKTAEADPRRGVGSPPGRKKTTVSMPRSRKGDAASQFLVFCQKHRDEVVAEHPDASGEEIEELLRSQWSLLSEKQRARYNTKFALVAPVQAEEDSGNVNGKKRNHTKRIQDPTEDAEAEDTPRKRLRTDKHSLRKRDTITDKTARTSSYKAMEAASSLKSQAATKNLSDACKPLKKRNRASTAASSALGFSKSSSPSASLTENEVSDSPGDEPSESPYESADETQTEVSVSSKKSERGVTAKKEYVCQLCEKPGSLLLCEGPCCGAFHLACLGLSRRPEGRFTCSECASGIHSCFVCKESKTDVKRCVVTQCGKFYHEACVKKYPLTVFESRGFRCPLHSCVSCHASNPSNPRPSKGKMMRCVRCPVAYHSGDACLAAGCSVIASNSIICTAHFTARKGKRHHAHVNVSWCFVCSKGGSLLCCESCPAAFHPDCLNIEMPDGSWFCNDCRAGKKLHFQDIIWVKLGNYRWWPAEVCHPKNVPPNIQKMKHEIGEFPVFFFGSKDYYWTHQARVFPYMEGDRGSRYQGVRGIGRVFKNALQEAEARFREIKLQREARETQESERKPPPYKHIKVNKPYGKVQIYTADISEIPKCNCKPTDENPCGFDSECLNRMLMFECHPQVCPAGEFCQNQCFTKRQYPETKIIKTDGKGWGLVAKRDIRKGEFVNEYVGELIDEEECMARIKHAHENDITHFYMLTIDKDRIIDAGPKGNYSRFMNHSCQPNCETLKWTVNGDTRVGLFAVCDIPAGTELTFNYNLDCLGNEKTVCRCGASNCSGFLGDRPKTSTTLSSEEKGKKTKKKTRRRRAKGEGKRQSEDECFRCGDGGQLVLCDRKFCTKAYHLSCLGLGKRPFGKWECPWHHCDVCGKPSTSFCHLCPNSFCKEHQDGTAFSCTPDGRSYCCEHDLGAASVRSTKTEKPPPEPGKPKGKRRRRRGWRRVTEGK
# MITF TRPM1 HTS – increases MITF-driven TRPM1 promoter luciferase signal | SK-MEL-5 TRPM1-promoter luciferase, 24 h; % of positive control, neutral wells = 0 | activation, % at 12.5 µM | hit rate 0.75% among 300,000;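 active = mean activation of at least 80% with every replicate also reaching 80%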;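 note: 0% = neutral control wells and 100% = parthenolide positive control wells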
# Wnt bcat act – activators of Wnt/beta-catenin signaling. hit rate 1.2% among 300,000. activation, % at 9.35 µM. Wnt/beta-catenin reporter cell assay, activator, plate reader; in the data active = activation above about 30%, passing the limit was not always enough;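 note: 0% = neutral control wells and 100% = positive control wells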
# Casp6 inh – inhibitors of human caspase-6. P55212. purified caspase-6, Z-VEID-R110 cleavage fluorescence. inhibition, % at 12.5 µM. hit rate 0.53% among 350,000;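 active = mean inhibition across replicates at least about 35%, with every replicate also reaching that limit, limit read from the data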;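 note: 0% = median of neutral control wells and 100% = no fluorescence left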
# Alpha artifact – counter-screen for NSD2 inhibitors: AlphaScreen artifacts; shares compounds with NSD2 HMT inh; AlphaScreen artifact counterscreen, preloaded methylated H4 peptide; AC35, µM (highest dose often 10 µM), inactives show top-dose activity change, negative = signal loss; hit rate 9.4% among 1,500; AID 1053174; call rule not given here
# Numbers without * were called inactive; ? = inconclusive; · = no result given; + = active, no number.
SMILES,Xi reactivation,esBAF inh,NSD2 HMT inh,MITF TRPM1 HTS,Wnt bcat act,Casp6 inh,Alpha artifact
Cc1cc(C)c(NC(=O)C2CC(=O)N(c3ccc4c(c3)OCCO4)C2)c(C)c1 (configuration not stated),·,-14,106*,·,·,·,-4%
CNC(=S)NC(CC(=O)OC)c1ccc2c(c1)OCO2 (configuration not stated),0,·,56*,2,-1,-5,-2%
COc1ccc(C2N(C(=O)C(F)(F)F)C(C)CN2S(=O)(=O)c2ccc(C)cc2)cc1 (configuration not stated),0,-2,86*,-23,0,0,1%
CC(=O)c1ccc(NC(=S)NCCc2cccc(Cl)c2)cc1,0,·,53*,77,-1,3,-2%
CCN(CC)CCNC(=O)/C(=C\c1cccn1C)NC(=O)c1cccs1,0,·,55*,-1,·,-6,-4%
COc1ccc(C2CC(=O)c3c(C)nc(N4CCN(c5ccccc5)CC4)nc3C2)cc1 (configuration not stated),·,2,53*,·,1,·,-6%
C[C@@H]1CCCCO[C@H](CN(C)C(=O)Nc2ccc(F)cc2)[C@H](C)CN([C@@H](C)CO)C(=O)c2cc(NC(=O)CCCN(C)C)ccc2O1,0,0,·,·,·,-1,·
CCCCCCNc1c([N+](=O)[O-])cc(C)cc1[N+](=O)[O-],·,-6,53*,·,1,·,9.9µM*
C=CCNC(=O)COc1cc(C)ccc1C,0,·,-2,15,-1,1,·
C[C@@H]1CN([C@H](C)CO)C(=O)c2cc(-c3ccc(C(=O)N(C)C)cc3)cnc2O[C@H]1CN(C)C,-1,-1,·,·,·,1,·
O=C(O)c1c2c(nc3ccc(S(=O)(=O)N4CCC(C(=O)NCc5ccccc5)CC4)cc13)CCCC2,0,-8,2,·,-2,19,·
CO[C@@H](CN(C)S(=O)(=O)c1ccc(F)cc1)[C@H](C)CN(C(=O)Nc1ccccc1F)[C@H](C)CO,0,13,·,·,·,6,·
CSc1nnc(-c2ccco2)c(-c2ccco2)n1,·,-7,114*,-21,0,48*,-8%
CCOC(=O)c1ccc(CC(=O)c2ccc(O)c(O)c2O)o1,0,·,91*,-8,-2,16,-8%
CC(=O)N1C[C@@H]2C(c3ccccc3)[C@H](C1)N2S(C)(=O)=O (some centres not stated),0,·,·,·,·,·,·
NNC(=O)c1cc(O)c(O)c(O)c1,0,3,+,1,-19,77*,-11%
COc1cc(CNc2nc3c(C)cc(C)cc3s2)ccc1O,0,3,·,-1,-3,13,·
CCCc1cc(Nc2cccc(OCC)c2)n2ncnc2n1,·,-10,0,7,·,·,·
COc1ccc(C2SCCN2S(=O)(=O)c2ccccc2)cc1 (configuration not stated),0,·,99*,-18,8,-3,-1%
O=C1CC(N2CCOCC2)=NN1c1ccc([N+](=O)[O-])cc1,0,·,110*,·,4,15,0%
CCOc1ccc(Nc2c3ccccc3nc3ccccc23)cc1,0,-15,·,-14,2,0,·
Cc1cc(C)n(CC(O)COc2c(C)cccc2C)n1 (configuration not stated),0,·,55*,-14,-3,-1,4%
COc1ccc(NC(=O)CN(C)S(=O)(=O)c2ccc(C)cc2)c([N+](=O)[O-])c1,0,·,67*,-4,0,-2,-4%
CNC(=O)/C(C#N)=C\c1ccc(CNS(=O)(=O)c2ccccc2)o1,0,·,2,-4,·,·,·
CC1=NN(c2cccc(C(=O)O)c2)C(=O)/C1=C\C=C\c1ccco1,·,34,+,16,·,·,7.2µM*
SMILES,Xi reactivation,esBAF inh,NSD2 HMT inh,MITF TRPM1 HTS,Wnt bcat act,Casp6 inh,Alpha artifact
Oc1ccc(/C=C/c2ccc3ccccc3n2)cc1,0,-39,-3,-70,-3,1,·
CC(=O)CSc1ccc(-c2nc3ccccc3[nH]2)cn1,0,-19,1,3,0,0,·
Cc1[nH][nH]c(=O)c1C(c1ccc(-c2ccccc2C(=O)O)o1)c1c(C)[nH][nH]c1=O,0,·,78*,-2,1,·,-1%
O=C(NCCC(=O)N1CCc2ccccc21)c1ccco1,0,33,68*,30,6,1,-2%
O=C1C(Cl)=C(NCCN2CCCCC2)C(=O)c2ccccc21,·,·,58*,-98,·,·,-4%
C/C(=N\NC(=O)c1ccc(Cn2cc(Br)cn2)o1)c1cccc(NC(=O)C(C)(C)C)c1,0,4,0,-9,2,·,·
Cc1cccc(N2CCN(S(=O)(=O)c3c(C)nc4scc(C)n4c3=O)CC2C)c1 (configuration not stated),0,2,105*,9,-2,0,1%
Cc1ccc(C)c(NC(=O)C2CC3CCC2C3)c1 (configuration not stated),0,26,·,·,2,0,·
Cc1ccc(C(=O)NCC(c2ccco2)N2CCc3ccccc32)cc1 (configuration not stated),0,6,7,-8,0,-2,·
Cc1ccc(C#N)c(SCc2ccccc2F)n1,0,·,60*,·,-1,-1,-1%
COc1ccc2c3c([nH]c2c1)[C@H](CO)N(Cc1ccccc1F)CC31CN(CC2CC2)C1,0,·,·,·,·,·,·
O=C(Nc1ccccn1)c1ccc2c(=O)n3c(nc2c1)CCCCC3,0,-34,61*,14,?,10,-1%
O=C(O)c1ccc(Nc2cnc3ccccc3n2)cc1,0,28,0,18,·,-1,·
CN(C)CC(=O)Nc1ccc2c(c1)[C@@H]1C[C@@H](CC(=O)N3CCOCC3)O[C@@H](CO)[C@@H]1O2,0,1,·,·,·,·,·
C[C@H]1CN([C@@H](C)CO)C(=O)c2cc(C3=CCCCC3)cnc2O[C@@H]1CN(C)C(=O)Cc1ccncc1,-1,-1,·,·,·,·,·
O=C(NC1Cc2ccccc2C1)[C@H]1[C@H](CO)[C@H]2Cn3c(cccc3=O)[C@H]2N1C(=O)C1CCC1,0,1,·,·,·,-1,·
CCOC(=O)c1ccc(N=c2scc(C)n2CC)cc1,0,58*,51*,52,?,-1,-12%
CCOc1ccccc1/C=N/NC(=O)c1nnn(-c2nonc2N)c1CN1CCC(C)CC1,0,-6,83*,22,-3,-1,-9%
O=C1c2cc(O)c(O)cc2OC(c2ccc(O)c(O)c2)C1O (configuration not stated),0,·,68*,1,3,55*,-11%
